# High-throughput results: PubChem, Broad Institute
# Ecoli rRNA inh – reduced GFP signal of wild-type E. coli, primary screen, bacterial rRNA inhibitor project, GFP/RFP fluorescence, OD600, single point | GFP signal change (wild-type ribosome), % (test concentration not listed) | 350,000 compounds, 1.6% hits | E. coli WT GFP vs humanized-ribosome RFP mutants, 24 h; stronger effect = lower value; DMSO median 0, no signal -100;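 active means significant combined selectivity score with lowered wild-type GFP, culture density cut under 30%, mutant RFP and density less affected; inactive means any of these conditions unmet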
# RAD54 branch – inhibitors of human RAD54 branch migration, primary screen, biochemical, fluorescence, single point; DNA repair and recombination protein RAD54-like (Homo sapiens), Q92698; RAD54 Holliday junction branch migration, FAM/BHQ fluorescence; inhibition, % at 10.4 µM; 360,000 compounds, 0.14% hits; AID 602329, 2012;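 active means mean normalized replicate activity at least 40 and at least half of replicates scoring 40 or more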;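 further: 0% = median of neutral control wells and 100% = median of positive control wells; inhibitors cause a drop in the FAM fluorescence signal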
# Target sequence (Q92698 whole entry, looked up): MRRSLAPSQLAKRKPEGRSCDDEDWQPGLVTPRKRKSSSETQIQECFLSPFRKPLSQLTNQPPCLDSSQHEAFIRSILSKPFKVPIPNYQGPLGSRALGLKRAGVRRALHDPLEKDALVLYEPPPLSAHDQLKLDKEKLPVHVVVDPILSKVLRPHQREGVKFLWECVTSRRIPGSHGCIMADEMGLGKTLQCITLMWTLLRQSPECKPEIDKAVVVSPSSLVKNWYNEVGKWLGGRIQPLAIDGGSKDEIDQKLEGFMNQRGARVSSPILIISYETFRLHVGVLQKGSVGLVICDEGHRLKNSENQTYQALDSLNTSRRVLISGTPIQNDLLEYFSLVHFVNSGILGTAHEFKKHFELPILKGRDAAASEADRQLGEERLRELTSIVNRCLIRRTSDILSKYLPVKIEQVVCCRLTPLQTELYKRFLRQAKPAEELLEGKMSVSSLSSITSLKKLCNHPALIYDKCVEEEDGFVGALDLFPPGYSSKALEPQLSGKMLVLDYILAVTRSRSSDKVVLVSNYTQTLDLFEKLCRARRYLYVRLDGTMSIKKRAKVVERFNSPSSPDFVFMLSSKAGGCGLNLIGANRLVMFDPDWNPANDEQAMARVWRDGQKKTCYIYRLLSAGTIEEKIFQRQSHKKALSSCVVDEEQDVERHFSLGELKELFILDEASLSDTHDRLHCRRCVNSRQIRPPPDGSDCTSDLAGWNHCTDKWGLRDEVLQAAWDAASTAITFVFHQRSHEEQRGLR
# RAD52 anneal inh – RAD52 DNA annealing inhibitors, primary screen, biochemical, FRET, single point, set 2 | recombinant RAD52 DNA annealing, FRET fluorescence | inhibition, % at 18.7 µM | 360,000 compounds, 0.46% hits | DNA repair protein RAD52 homolog (Homo sapiens), P43351;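 active means every replicate showing at least 50% inhibition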
# E-selectin induc – E-selectin induction in HUVECs, primary screen, imaging, HUVEC, immunofluorescence imaging, single point. normalized: neutral wells 0, TNF-alpha wells 100. activation, % at 7.58 µM. 260,000 compounds, 0.37% hits;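 active means mean E-selectin-positive cell signal at least 10% of the positive control, reached in at least 60% of replicates, without over 20% cell loss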
#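 Assay system: HUVEC, human umbilical vein endothelial cells / Amount: 3,000 HUVEC/well / Controls: TNF-alpha positive control, DMSO neutral control / Compound dosing: single concentration / Medium: EGM-2 over gelatin coat / Evaluation: percent E-selectin-positive cells / Signal: immunofluorescence imaging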
# Xi reactivation – activators of inactive X chromosome reactivation, primary screen, imaging, XiGFP fibroblasts, GFP high-content imaging, set 2 | activation, % at 7.58 µM | 360,000 compounds, 0.055% hits | XiGFP mouse fibroblasts, % GFP-positive cells imaging, 3 d; cells co-treated with 5-aza-dC sensitizer; scaled so ellipticine positive control = 100%;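 active means mean normalized replicate activation at least 10% and every replicate at or above 10%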;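 further: 0% = median of on-plate neutral control wells and 100% = ellipticine 6 µM median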
#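 Schedule: 3 d treatment, 15 min room-temperature fixation; system: 68-5-11 XiGFP fibroblast line; buffer or medium: DMEM plus 5-aza-dC sensitizer; control set: ellipticine 6 µM positive control; compound: one concentration, pinned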
# PglD DTNB – C. jejuni PglD acetyltransferase inhibitors, primary screen, biochemical, DTNB colorimetric, single point | purified PglD enzyme, DTNB colorimetric CoA detection | 360,000 compounds, 0.098% hits | AID 602405, 2012 | UDP-N-acetylbacillosamine N-acetyltransferase PglD (Campylobacter jejuni) | inhibition, % at 12.5 µM; in the data active means inhibition above about 16%, passing the limit was not always enough
# The depositor's hits bear a star; ? = inconclusive; . = not tested or not shown. Hits are enriched below; roughly 2% of the tested compounds scored in any of these assays.
SMILES,Ecoli rRNA inh,RAD54 branch,RAD52 anneal inh,E-selectin induc,Xi reactivation,PglD DTNB
ON=C1c2ccccc2-c2ccccc21,-49,2,1,0,1,-3
Cc1cccc(Nc2ncnc3onc(-c4cccc(Cl)c4)c23)c1,-18,5,-14,0,0,-1
C[C@H](CO)N1C[C@H](C)[C@@H](CN(C)Cc2ccncc2)Oc2c(NS(C)(=O)=O)cccc2C1=O,1,5,-8,9,0,2
Cn1nc(Cc2cccc3ccccc23)c(C#N)c1N,5,3,-8,0,0,-3
Cc1noc(C)c1S(=O)(=O)N(C)C[C@@H]1OCCCC[C@H](C)Oc2ccc(NS(=O)(=O)c3cccs3)cc2C(=O)N([C@@H](C)CO)C[C@H]1C,4,-3,64*,0,-1,5
O=C(CN1c2ccccc2Sc2ccccc21)N/N=C/c1ccc([N+](=O)[O-])cc1,-24*,9,0,0,0,1
C[C@@H]1CCCCO[C@@H](CN(C)C(=O)c2ccccc2)[C@H](C)CN([C@H](C)CO)C(=O)c2cc(NS(=O)(=O)c3ccc(Cl)cc3)ccc2O1,-4,4,23,0,0,-4
C=CCn1c(SCn2nnc3ccccc3c2=O)nnc1-c1ccc(Br)cc1,.,-6,.,.,.,8
C/C(=N/OC(=O)c1ccc(C)cc1)c1cccs1,.,-3,.,.,.,0
Cc1cc(C)nc(SCC(=O)Nc2sc3c(c2C#N)CCC(C)C3)n1 (stereo unspecified),.,-5,.,.,.,4
Cc1ccc(-c2csc(NCCn3c(-c4ccncc4)nc4ccccc43)n2)cc1,-21*,-10,-7,0,0,-3
O=C(c1ccco1)N(CCCN1CCOCC1)c1nc(-c2ccc(Cl)cc2)cs1,.,2,.,.,.,10
CN(C)CCN(C(=O)C1CCN(S(=O)(=O)c2cccs2)CC1)c1nc2c(F)cccc2s1,11,4,7,0,0,8
C(CCCN1CCCCC1)CCN1CCCCC1,.,-4,5,.,?,5
CCC(=O)N1[C@@H](CO)[C@@H](c2ccccc2)[C@@H]1CN(CC)C(=O)c1ccc(F)cc1,2,-6,.,0,0,0
COc1ccc(C(=O)NNC(=S)NC(=O)c2cccc([N+](=O)[O-])c2)cc1,-26*,6,-13,8,0,3
COc1ccc(NC(=O)Nc2ccc3c(c2)[C@@H]2C[C@@H](CC(=O)NCc4ccncc4)O[C@H](CO)[C@@H]2O3)cc1,1,3,-2,0,0,-1
OCCN=c1cc(-c2ccccc2)oc2ccc(Cl)cc12,.,82*,.,.,.,-7
N#C[C@H]1[C@@H](c2ccc(/C=C/c3ccccc3)cc2)[C@@H](CO)N1C(=O)C1CCCCC1,1,-9,-81,2,0,1
O=C1OC(c2ccc3ccccc3c2O)(c2ccc3ccccc3c2O)c2ccccc21,-41*,8,-8,1,0,-4
Nc1ccccc1SC(CC(=O)c1ccccc1)c1ccc([N+](=O)[O-])cc1 (stereo unspecified),-20*,1,-16,0,1,-1
Cc1[nH]c2ccccc2c1/C=C(\C#N)C(=O)NCC1CCCO1 (stereo unspecified),-23*,.,-16,2,0,.
Oc1ccc(-c2nc3cnccn3c2Nc2ccc3c(c2)OCCO3)cc1,-5,13,-8,0,0,5
Cc1ccc(S(=O)(=O)N[C@@H]2CC[C@H](CCn3cc(-c4cccnc4)nn3)O[C@H]2CO)cc1,3,-5,-3,2,0,5
Cc1ccc(NC(=O)c2ccc(NCCCN3CCC(C)CC3)c([N+](=O)[O-])c2)cc1F,-25*,.,21,-1,1,.
SMILES,Ecoli rRNA inh,RAD54 branch,RAD52 anneal inh,E-selectin induc,Xi reactivation,PglD DTNB
O=S(=O)(Nc1ccn(-c2ccccc2)n1)c1ccc(Br)cc1,-46*,4,-91,.,.,5
O=C(Cc1ccccc1)N1CC(=O)N2[C@H](CO)[C@H](c3ccc(C#Cc4ccccc4)cc3)[C@@H]2C1,-24,.,-9,0,0,.
O=C1CC[C@@H](CN(Cc2ccccc2)Cc2cn[nH]c2-c2cc3ccccc3o2)N1,-24*,0,-11,2,0,0
C[C@@H]1CCCCO[C@@H](CN(C)S(=O)(=O)c2ccc(F)cc2)[C@@H](C)CN([C@@H](C)CO)C(=O)c2cc(NC(=O)c3ccncc3)ccc2O1,-1,-7,8,.,0,-2
Cc1cccc(NS(=O)(=O)c2ccc(S(=O)(=O)N3CCCC3)cc2)c1,-6,-15,-16,206*,0,-1
CCS(=O)(=O)c1ncc(Cl)c(C(=O)Nc2ccc(S(=O)(=O)N(C)c3ccccc3)cc2)n1,-36*,5,-80,0,0,-6
O=C(CSc1n[nH]c(=O)n1C1CC1)Nc1ccc(Cl)c(Cl)c1,-20*,2,-6,0,0,1
COc1ccc(S(=O)(=O)N2CCC(O)(c3ccc(Cl)cc3)CC2)cc1OC,-24*,.,-4,1,0,.
C[C@H](CO)N1C[C@H](C)[C@@H](CN(C)C(=O)Nc2ccccc2)Oc2ccc(NC(=O)Nc3cccc4ccccc34)cc2C1=O,-2,1,11,1,-1,-2
C[C@H]1CCCCO[C@H](CN(C)S(=O)(=O)c2cccs2)[C@@H](C)CN([C@@H](C)CO)C(=O)c2cc(NC(=O)Cc3ccccc3)ccc2O1,-6,5,.,0,0,0
CCOCCCNC(=S)NCCCNc1nc2c(C)cc(C)cc2cc1C#N,18,.,-5,.,0,.
CCN(CC)CC(C)(C)C(=O)/C=C/c1ccc(/C=C/C(=O)C(C)(C)CN(CC)CC)cc1,-14*,.,35,0,1,.
CN(C)c1ccc(/C=C/c2ccc3c4ccccc4ccc3[n+]2-c2ccccc2)cc1,-69,74*,45,217*,0,1
Cc1c(C)c2cc3c(C)coc3cc2oc1=O,6,11,-1,0,0,-1
COc1ccc2cc3c(N)nn(C(=O)Cc4c[nH]c5ccccc45)c3nc2c1,-33*,.,-18,.,0,.
Cc1ccccc1C(=O)Nc1nnc(-c2ccncc2)o1,-33*,.,-17,5,0,.
CS(=O)(=O)N1CCN(c2ccnc3cc(Cl)ccc23)CC1,-16,1,-14,.,0,4
N#Cc1c(-c2ccncc2)c2c([nH]c1=O)-c1ccccc1OC2,.,.,-28,.,0,.
